Screening data as filed in PubChem.
In the library only some 3.1% were active in any assay of this set; here they are far more common.
GalR3 antagonist: blocks the human galanin receptor 3; O60755; HEK293 GalR3-CNG cAMP membrane potential fluorescence; galR3 body fused to GalR1 C-terminus; inhibition, % at 3 µM; actives 0.44% (n = 360,000); AID 651719;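 active = inhibition above the screen-wide average plus 3 SD, cut at about 13% in these data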;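 note: forskolin and galanin both at EC90 stimulate the cells; cAMP rise reported by CNG channel membrane potential dye signal; 0% = forskolin plus galanin with DMSO and 100% = forskolin alone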
CHO parental Ca: counter-screen: ATP calcium response change in parental CHO cells. parental CHO-K1, ATP-induced calcium, Fluo-8 fluorescence. inhibition, % at 5.6 µM. actives 0.63% (n = 330,000). AID 463079;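 active = inhibition above that plate's mean sample inhibition plus 3 SD, cut at about 26% in these data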;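 note: 0% = ATP-challenged DMSO wells and 100% = DMSO wells without ATP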
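Assay system: untransfected parental CHO cell line. Also added: ATP agonist challenge. Dosing: one dose, 5.6 µM nominal. Measured by: Fluo-8 fluorescence. Read-out: % inhibition. Benchmarks: ATP wells versus no-ATP DMSO wells. Repeats: no replicates.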
OX1R antag-1: blocks the human orexin 1 receptor; O43613; OX1R-expressing cells, FRET antagonist read-out; inhibition, % at 6.6 µM; actives 1.8% (n = 330,000); in the data active = inhibition mostly above about 38%, no sharp cut-off; inactive = mostly below about 40%;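 note: 0% = agonist challenge alone and 100% = reference antagonist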
Target sequence (O43613 whole entry, looked up): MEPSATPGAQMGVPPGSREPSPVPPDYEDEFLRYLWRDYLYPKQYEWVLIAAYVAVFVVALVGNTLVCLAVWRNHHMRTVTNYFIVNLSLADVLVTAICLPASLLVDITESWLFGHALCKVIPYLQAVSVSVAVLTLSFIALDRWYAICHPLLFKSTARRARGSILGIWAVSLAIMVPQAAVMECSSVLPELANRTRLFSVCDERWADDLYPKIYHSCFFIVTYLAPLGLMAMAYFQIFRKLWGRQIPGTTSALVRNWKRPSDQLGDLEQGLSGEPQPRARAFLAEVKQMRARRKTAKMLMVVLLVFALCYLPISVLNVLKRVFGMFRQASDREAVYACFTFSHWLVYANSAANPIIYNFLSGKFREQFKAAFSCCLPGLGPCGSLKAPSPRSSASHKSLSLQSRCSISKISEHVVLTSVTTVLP
OX1R antag-2: antagonists of human orexin 1 receptor. O43613. actives 0.43% (n = 330,000). inhibition, % at 5 µM. CHO/OX1R cells, Fluo-8 calcium fluorescence, orexin A. AID 434989;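 active = inhibition above its plate's threshold, mean inhibition of all tested compounds on the plate plus 3 SD, cut at about 37% in these data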;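 note: 0% = orexin A challenge wells and 100% = SB-334867-A antagonist wells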
GPR7 antagonist: human neuropeptides B/W receptor 1 antagonism | P48145 | GPR7-expressing cells, fluorescence antagonist assay | inhibition, % at 4.4 µM | actives 1.1% (n = 290,000) | AID 1861; in the data active = inhibition above about 16%, passing the limit was not always enough;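 note: cells stimulated with the agonist NPW; 0% = agonist with vehicle and 100% = vehicle without agonist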
* hit, by the source's call; nt = no result shown.

SMILES | GalR3 antagonist | CHO parental Ca | OX1R antag-1 | OX1R antag-2 | GPR7 antagonist
CC(CC(=O)Nc1ccc(Cl)c([N+](=O)[O-])c1)c1ccccc1 (stereo not given) | -4 | 60* | 91* | 66* | -3
CCc1ccc(CNC(=O)c2cc3c(C)nc4ccccc4c3o2)cc1 | nt | 46* | 79* | -7 | 1
Cc1cc(C)n2nc(C(=O)N/N=C/c3ccccc3C)nc2n1 | -4 | 0 | 16 | 2 | -4
Cc1ccc(S(=O)(=O)N2CCOC23CCN(C(=O)c2ccccc2Br)CC3)cc1 | -7 | -13 | 4 | -27 | -1
CCN(CC)C(=O)c1cc(S(=O)(=O)N2CCCCC2)c[nH]1 | 2 | -9 | 11 | -13 | -5
CCCCCCCC(=O)C(C)C(=O)N(C)[C@H](Cc1ccc(OC)cc1)C(=O)N(C)[C@H](C(N)=O)C(C)C (stereo not given in full) | -8 | -27 | 0 | -36 | nt
CN(C)C1=NCCN1CCc1cccc(F)c1 | -4 | 10 | 24 | -9 | 5
Oc1[nH]c2ccccc2c1C=Nc1ccc2c(c1)OCO2 | -4 | -11 | 59* | -3 | -12
O=C(COC(=O)c1cc(-c2cccs2)nc2ccccc12)NCc1ccco1 | -6 | -12 | 72* | 17 | -6
CCc1nnc(NC(=O)CSc2nnc(CNC(=O)c3ccccc3F)n2C)s1 | -10 | 1 | 10 | -13 | -18
N#C/C(=C\c1ccc(-c2nc3ccccc3s2)o1)C(N)=O | 1 | -19 | 52* | 26 | 7
CC(C)N(CCNC(=O)C1CCCN(c2ncnc3c2nc2n3CCCCC2)C1)Cc1ccccc1 (stereo not given) | 0 | -18 | 21 | -2 | -9
CCOC(=O)N1CCc2c(sc3c2c(=O)n(-c2ccc(CC)cc2)c(=O)n3CC(=O)NCC2CCCO2)C1 (stereo not given) | nt | -22 | 16 | -18 | -21
CCOC(=O)C1CCCN(S(=O)(=O)c2cc(C(=O)OC)n(C)c2)C1 (stereo not given) | 1 | 26* | 4 | -2 | 3
O=C(Cn1nc(C(=O)O)c2ccccc2c1=O)Nc1cc(Cl)cc(Cl)c1 | -6 | -7 | 41* | 19 | -1
O=C(O)C1=CC[C@@H](c2ccc(Cl)cc2)N(S(=O)(=O)c2ccc(Cl)cc2)[C@H]1c1cccc(Cl)c1 | -3 | 78* | 85* | 37 | nt
COC(=O)c1cc2ccc(OC)cc2c2cc(OC)c(OC)cc12 | -3 | -14 | 8 | -21 | nt
COc1ccccc1-c1cc2nc(C)cc(C)n2n1 | -4 | -26 | 62* | 11 | -17
O=C(NCCCO)c1cc2ccccc2[nH]1 | -6 | -8 | 2 | -7 | -10
COc1ccc(C2=C(N)c3ccccc3C2=O)cc1 | nt | 3 | 45* | 0 | 10
CC(C)Nc1ncnc2ccc(Br)cc12 | -5 | 29* | 25 | 19 | -17
CCC(CO)Oc1cc(NC(=O)c2ccccc2)c2ncn(C(C)C)c2c1 (stereo not given) | -2 | -14 | 12 | -22 | nt
COCc1cc(C)nc2sc(C(=O)Nc3cccc(OC)c3)c(N)c12 | 0 | -14 | 39* | -14 | 16
CCCCCCCC[n+]1cccc(C(=O)N(CC)CC)c1 | -2 | -4 | 7 | 9 | -6
CCOc1ccc(-c2nc(-c3cccs3)c(CC(=O)O)s2)cc1OC | 0 | -4 | 38* | -7 | 4
SMILES | GalR3 antagonist | CHO parental Ca | OX1R antag-1 | OX1R antag-2 | GPR7 antagonist
COc1ccc(OC)c(NC(=O)COC(=O)CCNc2ccccc2OC)c1 | 0 | -14 | 55* | -4 | nt
CC[C@]12c3[nH]c4cc(CCC(=O)N(C)C)ccc4c3CCN1C(=O)[C@@H](CC(=O)NCCC1=CCCCC1)C[C@@H]2C(=O)N1CCN(C(=O)c2ccco2)CC1 | -6 | -18 | 10 | 2 | nt
CCOc1cc(N(CC)CC)ccc1/C=C(/C#N)c1nc2ccccc2[nH]1 | -1 | 70* | 71* | 109* | 0
CCCCNc1c(-c2ccc(OC)c(Sc3ccc(OC)cc3)c2)nc2ccccn12 | nt | 45* | 48 | 41 | nt
Cc1ccc(OCC(=O)Nc2ccncc2)cc1C | -8 | nt | nt | nt | nt
COc1ccc(-n2c(CN3CCN(c4ccccc4OC)CC3)nc3ccc([N+](=O)[O-])cc3c2=O)c(OC)c1 | -7 | nt | nt | nt | -16
CCCCNS(=O)(=O)c1ccc2nc(SCC(=O)Nc3sccc3C#N)[nH]c2c1 | 5 | 47* | 76* | 54* | 13
Nc1nc2c(ncn2[C@@H]2O[C@H](C(=O)N[C@H](Cc3ccccc3)C(=O)NC3CCCCC3)[C@@H](O)[C@H]2O)c(=O)[nH]1 | 1 | nt | nt | nt | nt
O=C(NCCCO)/C(=C/c1ccc(-c2cccc([N+](=O)[O-])c2)o1)NC(=O)c1ccccc1 | 2 | -7 | 51* | -14 | -14
CC1(C)Cc2c(sc3ncnc(NN)c23)CO1 | -2 | -13 | -2 | -32 | -3
COCCn1c(SCC(=O)N2CCCc3ccccc32)nc2ccccc2c1=O | -3 | -9 | 53* | 2 | -8
COc1ccccc1-n1ccnc1SCC(=O)NCC1CCCO1 (stereo not given) | -7 | -4 | 21 | -16 | -13
O=C(N/N=C/c1c[nH]c2ccccc12)c1cc(-c2ccc(-c3ccccc3)cc2)n[nH]1 | -5 | 4 | 11 | 5 | 9
CCN(C(=O)COC(=O)CNS(=O)(=O)c1ccc(SC)c([N+](=O)[O-])c1)C1CCCCC1 | -2 | -18 | 53* | -15 | nt
COc1ccc(N(CC(=O)N2CCc3ccccc3C2)S(=O)(=O)c2c(C)nn(C)c2C)cc1 | 2 | -18 | 42* | -25 | -10
CCC1COCCS(=O)(=O)N1Cc1ccc(F)cc1 (stereo not given) | -1 | -1 | 8 | -18 | 9
O=C(Nc1ccccc1-c1nnc(SCc2ccc(Cl)cc2)o1)c1ccccc1 | -2 | -10 | 10 | -14 | -18
Cc1cc(Oc2ccc(Br)cc2)nc(SCC(=O)c2ccccc2)n1 | -7 | -26 | 19 | -39 | 0
Cc1cc(NC(=O)CN2C(=O)S/C(=C\c3ccccc3)C2=O)no1 | -5 | -2 | 17 | -4 | -3
CCOC(=O)N1CCN(c2cc(C)c(C(C)=O)cc2F)CC1 | -4 | -24 | 9 | 1 | -15
COc1ccc(N2CCN(CCC(O)c3ccc4ccccc4c3)CC2)cc1 (stereo not given) | -12 | -9 | -1 | -24 | 6
C1=C(c2cc3ccccc3cn2)CCCC1 | -6 | -17 | 15 | -29 | nt
O=C(NCCc1ccccc1)/C(=C\c1cccc([N+](=O)[O-])c1)NC(=O)c1ccco1 | -1 | -13 | 53* | -23 | -1
C[C@H](O)[C@@H]1C(=O)N2CCc3c([nH]c4cccc(-c5ccccc5)c34)[C@@H]2C[C@@H]1N(C)CC1CCCCC1 | -4 | nt | nt | nt | nt
COc1cc(/C=C2/S/C(=N/S(=O)(=O)Cc3ccccc3)NC2=O)c([N+](=O)[O-])cc1OC | -7 | -4 | 41* | -14 | -9
CCOC(=O)[C@H]1[C@H]2COc3ccccc3[C@@H]2N2C(=O)c3ccc(C)cc3NC(=O)[C@@]12C | -4 | -17 | 10 | -25 | nt
O=C(CCC(=O)OCC(=O)c1ccc([N+](=O)[O-])cc1)Nc1ccccc1Cl | nt | 0 | 58* | -13 | -9
